Test results taken from PMC3984478 (Cancer cell, 2012).

Legend:
TMD8 cells = test: Growth inhibition, ATP-based luminescent assay; format: cell-based, human; settings: TMD8
Method in brief: (§1)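 Cells received a single dose of test compound over a concentration range and proliferation was read at 48 hr by luminescent ATP quantification. Luminescence was converted to cell number using per-line standard curves built from trypan blue counts. Viability was normalised to controls and expressed as 1 − fractional viability, and GI25/GI50 were fitted. Experiments were run three times in triplicate.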

[1] = molecular target: LZ-MALT1 (recombinant MALT1 (340–789) fused with a leucine zipper dimerization motif) (Homo sapiens, UniProt Q9UDY8); test: LZ-MALT1 fluorescence activity assay; format: biochemical; settings: preincubation with compound before Ac-LRSR-AMC
Method in brief: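 Recombinant MALT1 (340–789) fused to a leucine zipper dimerization motif was preincubated with test compound (0–25 µM) for 5–90 min. Ac-LRSR-AMC substrate was then added, and AMC release was read by fluorescence at 360 nm excitation and 465 nm emission. Percent inhibition was normalized and plotted against preincubation time.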

[2] = system: primary human non-GCB DLBCL cells; test: Primary human DLBCL ex vivo viability, trypan blue; format: cell-based; settings: 0.8 µM, 48 hr
Method in brief: (§2)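 Single-cell suspensions came from lymph-node biopsies of five DLBCL patients, prepared by physical disruption and density-gradient separation. GCB versus non-GCB status was assigned by Hans-criteria IHC. Cells were cultured in RPMI with 20% FBS and antibiotics and exposed to 0.8 µM test compound (1 µM for one patient) or DMSO in quadruplicate for 48 hr. Cell number and viability were counted by trypan blue and normalised to vehicle.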

HLY-1 cells = test: Growth inhibition, ATP-based luminescent assay; format: cell-based, human; settings: HLY-1, single dose, 48 hr
Method in brief: as §1

caspase-3 = caspase-3 (Homo sapiens, UniProt P42574); test: Caspase selectivity; format: biochemical
[3] = system: primary human GCB DLBCL cells; test: Primary human DLBCL ex vivo viability, trypan blue; format: cell-based; settings: 0.8 µM, 48 hr
Method in brief: as §2

[4] = system: NF-κB reporter activity in HBL-1 cells; test: NF-κB reporter assay in HBL-1; format: cell-based, human; settings: 200 nM
Method in brief: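 NF-κB luciferase reporter in HBL-1 cells treated with 200 nM test compound, 50 µM Z-VRPR-FMK or vehicle for 8 and 24 hr. Activity is given as % of vehicle, normalised to an internal control. Statistics used ANOVA with Bonferroni post-test.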

C57BL/6 mice = test: Toxicity in mice; format: in vivo
caspase-8 = caspase-8 (Homo sapiens, UniProt Q14790); test: Caspase selectivity; format: biochemical
[5] = system: MALT1 substrate cleavage in HBL-1 and TMD8 cell lines; test: Cleavage of MALT1 substrates A20, BCL10, RELB, western blot with MG-132; format: cell-based, human; settings: 2 µM, 30 min, then 5 µM MG-132 for 1 or 2 hr
Method in brief: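 HBL-1 and TMD8 cells were pretreated for 30 min with 2 µM test compound or vehicle. Proteasome inhibitor MG-132 (5 µM) was then added for a further 1 or 2 hr so that cleaved substrate forms could accumulate. Western blots were probed for A20, RELB and BCL10, and cleavage products were identified by band position.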

HBL-1 cells = test: BrdU incorporation-DAPI cell cycle; format: cell-based, human; settings: 24 and 48 hr
Method in brief: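 HBL-1 cells were treated with test compound for 24 and 48 hr, then pulse-labelled with BrdU and co-stained with DAPI. Cell-cycle phases (S, G1-0, sub-G0) were read by flow cytometry. Data are mean ± SD of two independent experiments.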

[6] = system: HBL-1, TMD8, and OCI-Ly10; test: CFSE dilution proliferation assay; format: cell-based, human; settings: increasing concentrations, 48, 72, and 96 hr
Method in brief: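 Cells were exposed to increasing concentrations of test compound, and CFSE dilution was read by flow cytometry at 48, 72 and 96 hr. 2 × 10^4 cells were acquired per sample, and DAPI staining was used to gate viable cells for analysis.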

Chain of caspase-3 (P42574 29-175 limits assumed, species assumed): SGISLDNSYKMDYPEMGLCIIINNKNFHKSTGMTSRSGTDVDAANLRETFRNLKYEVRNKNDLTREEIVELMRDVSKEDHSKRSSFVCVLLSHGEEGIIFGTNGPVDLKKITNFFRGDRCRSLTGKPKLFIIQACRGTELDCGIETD
Chain of caspase-3 (P42574 176-277 limits assumed, species assumed): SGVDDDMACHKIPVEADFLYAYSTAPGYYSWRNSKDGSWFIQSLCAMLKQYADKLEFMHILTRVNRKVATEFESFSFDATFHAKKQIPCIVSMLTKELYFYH
Chain of caspase-8 (Q14790 217-374 limits assumed): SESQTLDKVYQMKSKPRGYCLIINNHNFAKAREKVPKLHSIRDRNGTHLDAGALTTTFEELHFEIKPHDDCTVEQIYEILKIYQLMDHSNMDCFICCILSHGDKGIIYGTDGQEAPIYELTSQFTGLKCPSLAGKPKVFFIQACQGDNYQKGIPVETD
Chain of caspase-8 (Q14790 385-479 limits assumed): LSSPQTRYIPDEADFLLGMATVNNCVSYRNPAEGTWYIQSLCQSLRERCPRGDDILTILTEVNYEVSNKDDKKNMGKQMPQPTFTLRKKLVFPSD

COCCOc1nc(-c2ccc(Cl)c(Cl)c2)n(-c2ccc(NC(=O)CCl)cc2)n1 [MI-2]
GI50 (TMD8 cells): 500 nM | inhibition reached [1]: ~100% | response of primary cases (cell number and viability) [2]: two of the non-GCB cases responded | growth inhibition (HLY-1 cells): resistant | activity against caspase-3 (caspase-3): little activity | response of primary cases (cell number and viability) [3]: none of the GCBs did | reduction in NF-κB reporter activity ([4]; 8 hr): 20% | reduction in NF-κB reporter activity ([4]; 24 hr): 50% | Complete peripheral blood counts, biochemistry, and liver function tests (C57BL/6 mice; daily IP 25 mg/kg over 14 days): normal | toxicity 1: physical indicators of sickness (C57BL/6 mice; daily IP, increasing doses 0.05 to 25 mg/kg over 10 days, cumulative 51.1 mg/kg): no evidence of lethargy, weight loss | activity against caspase-8 (caspase-8): little activity | cleavage of A20, BCL10, and RELB [5]: diminished the abundance of cleaved forms and/or increased the abundance of full-length proteins | cell cycle (BrdU-DAPI) (HBL-1 cells): dose-dependent decrease in S phase | proliferation (CFSE dilution) [6]: substantially inhibited proliferation
